Results from PMC5066155 (ACS Medicinal Chemistry Letters, 2016).
Where two headings read alike, the source gives them in different places.

Columns and labels:
[1] = Toxicological profile in animals; assay type: in vivo; settings: rats, dogs, and cynomolgus monkeys
[2] = tested on: cynomolgus monkey plasma sPLA2; experiment: In vitro sPLA2 inhibition in cynomolgus monkey plasma; assay type: biochemical; settings: read-out: ICu,50
[3] = tested on: sPLA2 activity in HepG2 cells; experiment: sPLA2 activity inhibition in HepG2 cells; assay type: cell-based; settings: Homo sapiens, HepG2, read-out: sPLA2 activity inhibition IC50
Pharmacokinetics in rat = settings: in vivo, iv, 2 μmol/kg
[4] = tested on: human plasma sPLA2 activity; experiment: Human plasma sPLA2 inhibition assay; assay type: biochemical
How it was run: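 Inhibition of endogenous sPLA2 activity in human plasma, run by a previously established protocol. The plasma IC50 is converted to an unbound value: IC50 × Fu/100, where Fu = 100 − human plasma protein binding (%). Values are means of at least two experiments, with experimental error within 20% of the value.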

[5] = Pharmacokinetics in mouse; settings: in vivo, iv, 10 μmol/kg
Pharmacokinetics in dog = settings: in vivo, iv, 1 μmol/kg
human OATP1B1 = target: T1, human OATP1B1 (Homo sapiens, UniProt Q9Y6L6); experiment: Inhibition of pivastatin uptake to HEK293 cells transfected with human OATP1B1; assay type: cell-based
T1 sequence (Q9Y6L6 1-691): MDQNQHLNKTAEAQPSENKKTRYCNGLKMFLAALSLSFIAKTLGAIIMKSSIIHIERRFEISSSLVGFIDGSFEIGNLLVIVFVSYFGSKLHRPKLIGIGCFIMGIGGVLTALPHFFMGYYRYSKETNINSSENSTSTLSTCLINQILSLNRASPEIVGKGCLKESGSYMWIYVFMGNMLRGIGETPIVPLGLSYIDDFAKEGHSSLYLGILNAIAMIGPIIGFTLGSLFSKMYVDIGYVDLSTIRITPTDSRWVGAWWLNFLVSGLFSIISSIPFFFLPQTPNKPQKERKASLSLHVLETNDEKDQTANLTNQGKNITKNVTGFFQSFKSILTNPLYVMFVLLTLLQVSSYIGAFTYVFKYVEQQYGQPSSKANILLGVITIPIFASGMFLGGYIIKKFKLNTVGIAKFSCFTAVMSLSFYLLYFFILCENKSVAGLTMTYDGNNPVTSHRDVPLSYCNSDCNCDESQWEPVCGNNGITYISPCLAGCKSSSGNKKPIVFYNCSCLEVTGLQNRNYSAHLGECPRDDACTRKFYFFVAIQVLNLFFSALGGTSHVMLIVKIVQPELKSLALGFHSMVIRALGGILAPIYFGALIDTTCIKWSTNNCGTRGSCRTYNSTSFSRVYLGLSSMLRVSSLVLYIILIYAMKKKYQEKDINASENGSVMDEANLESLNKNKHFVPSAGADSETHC
How it was run: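 HEK293 cells transfected with human OATP1B1 are used to measure the test compound's inhibition of pivastatin uptake into the cells. The IC50 is reported as an estimated value. Results are means of at least two experiments, with experimental error within 20% of the value.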

sPLA2-IIa [6] = target: T2, sPLA2-IIa (Homo sapiens, UniProt P14555); experiment: Ligand efficiency / ligand lipophilicity efficiency from sPLA2-IIa IC50; settings: pIC50 (sPLA2-IIa) – logD
T2 sequence (P14555 21-144): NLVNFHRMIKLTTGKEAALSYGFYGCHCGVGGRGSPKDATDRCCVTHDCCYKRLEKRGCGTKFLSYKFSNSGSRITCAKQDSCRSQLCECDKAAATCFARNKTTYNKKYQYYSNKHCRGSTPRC

sPLA2-IIa [7] = target: T2, sPLA2-IIa; experiment: sPLA2 inhibition assay using phosphatidylcholine as substrate; assay type: biochemical; settings: for increase in affinity/potency compared to 1: sPLA2-IIa, relative to compound 1
IKs = IKs (Homo sapiens, UniProt P51787); experiment: IonWorks patch clamp, CHO cells expressing IKs; assay type: cell-based
sPLA2-V = target: T3, sPLA2-V (Homo sapiens, UniProt P39877); experiment: sPLA2 inhibition assay using phosphatidylcholine as substrate; assay type: biochemical
T3 sequence (P39877 21-138): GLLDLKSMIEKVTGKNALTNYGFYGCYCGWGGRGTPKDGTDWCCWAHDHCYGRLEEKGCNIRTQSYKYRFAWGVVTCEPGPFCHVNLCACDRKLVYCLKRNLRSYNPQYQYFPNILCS

sPLA2-X = target: T4, sPLA2-X (Homo sapiens, UniProt O15496); experiment: as above; assay type: biochemical
T4 sequence (O15496 43-165): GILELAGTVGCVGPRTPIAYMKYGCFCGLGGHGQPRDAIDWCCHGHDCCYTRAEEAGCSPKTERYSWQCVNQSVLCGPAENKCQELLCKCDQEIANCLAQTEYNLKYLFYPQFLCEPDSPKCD

[8] = Intrinsic clearance in human hepatocytes; assay type: in vitro ADME; settings: pH 7.4
[9] = read-out: plasma ICu,50, plasma sPLA2 IC50 × Fu/100
[10] = read-out: plasma ICu,50, plasma sPLA2 IC50 × Fu/100, NA = not active at maximum tested concentration (25 μM)

Sequence of IKs (P51787 whole entry): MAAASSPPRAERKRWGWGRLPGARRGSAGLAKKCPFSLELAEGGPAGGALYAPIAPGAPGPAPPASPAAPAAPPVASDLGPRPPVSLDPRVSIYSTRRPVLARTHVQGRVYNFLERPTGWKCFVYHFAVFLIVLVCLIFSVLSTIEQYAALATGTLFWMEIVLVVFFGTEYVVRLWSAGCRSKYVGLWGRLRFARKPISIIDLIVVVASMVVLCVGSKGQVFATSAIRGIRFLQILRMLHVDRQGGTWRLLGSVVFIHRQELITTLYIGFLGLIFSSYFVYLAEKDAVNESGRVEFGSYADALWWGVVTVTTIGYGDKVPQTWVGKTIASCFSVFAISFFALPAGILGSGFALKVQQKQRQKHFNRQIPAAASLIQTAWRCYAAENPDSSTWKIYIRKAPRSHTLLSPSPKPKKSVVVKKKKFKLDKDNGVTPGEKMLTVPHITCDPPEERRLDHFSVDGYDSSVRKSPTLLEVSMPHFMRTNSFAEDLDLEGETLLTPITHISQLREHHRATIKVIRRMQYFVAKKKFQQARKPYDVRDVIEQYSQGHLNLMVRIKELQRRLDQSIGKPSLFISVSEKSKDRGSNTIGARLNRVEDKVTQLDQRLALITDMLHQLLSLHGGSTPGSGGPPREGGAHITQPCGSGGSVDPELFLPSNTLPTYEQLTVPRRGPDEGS

Question: What does the source list for `C[C@H](Cc1cccc(-c2cc(Cc3ccccc3)ccc2C(N)=O)c1)C(=O)O` [(R)-7]?
Answer: toxicological profile [1]: favorable toxicological profile; IC50 [2]: 1 nM; IC50 [3]: < 14 nM; clearance (Pharmacokinetics in rat): 1 mL/min/kg; IC50 [4, 9]: 0.1 nM; clearance [5]: 9.2 mL/min/kg; clearance (Pharmacokinetics in dog): 0.2 mL/min/kg

Question: For `CCC(Cc1cccc(-c2cc(Cc3ccccc3)ccc2C(N)=O)c1)C(=O)O` (stereo not shown) [Compound 8], which IC50 [4, 9] is on record?
Answer: Its IC50 is 0.8 nM.

Question: For `CCc1c(C(=O)C(N)=O)c2c(OCC(=O)O)cccc2n1Cc1ccccc1` [varespladib, reference compound], which IC50 [4, 10] is on record?
Answer: Its IC50 is 8 nM.

Question: Which IC50 (human OATP1B1) does the source give for `CC(Cc1cccc(-c2cc(Cc3ccccc3)ccc2C(N)=O)c1)C(=O)O` (stereo not shown) [Compound 7] here?
Answer: The IC50 was over 25000 nM.

Question: With `NC(=O)c1ccc(Cc2ccccc2)cc1` [Compound 1, 4-benzylbenzamide] as the molecule, how does the LLE (sPLA2-IIa [6]) read?
Answer: The LLE was 2.2.

Question: And the IC50 [4, 10]?
Answer: The IC50 was 900 nM.

Question: With `NC(=O)c1ccc(Cc2ccccc2)cc1-c1cccc(CCC(=O)O)c1` [Compound 4] as the molecule, how does the “increase in affinity/potency compared to 1” value (sPLA2-IIa [7]) read?
Answer: Its value is 2000 fold.

Question: What about the IC50 (IKs) of the same molecule?
Answer: Its IC50 is over 33300 nM.

Question: What about the clearance (Pharmacokinetics in rat; Sprague-Dawley) of the same molecule?
Answer: Its clearance is 1 mL/min/kg.

Question: And the IC50 [4, 9]?
Answer: Its IC50 is 7 nM.

Question: With `NC(=O)c1ccc(Cc2ccccc2)cc1-c1cccc(CC(=O)O)c1` [Compound 3] as the molecule, how does the “increase in affinity/potency compared to 1” value (sPLA2-IIa [7]) read?
Answer: Its value is “more than 300 fold”.

Question: For `NC(=O)c1ccc(Cc2ccccc2)cc1-c1cccc(CC2(C(=O)O)CC2)c1` [Compound 9], which IC50 (sPLA2-V) is on record?
Answer: The IC50 was 250 nM.

Question: What about the IC50 (sPLA2-IIa [7]) of the same molecule?
Answer: The IC50 was 18 nM.

Question: What about the IC50 (sPLA2-X) of the same molecule?
Answer: Its IC50 is 580 nM.

Question: And the hepatocyte CLint at 1 µM [8]?
Answer: The hepatocyte CLint at 1 µM was 21 µL/min/1e6 cells.

Question: What about the IC50 [4, 9] of the same molecule?
Answer: The IC50 was 0.9 nM.
